Laboratory results taken from ChEMBL document CHEMBL1145471, “Small molecule regulators of autophagy identified by an image-based high-throughput screen” (Proc Natl Acad Sci U S A, 2007).
Active and inactive are the calls of the source. The calls are words filed in the database; no cut-off is given here.

What was measured:
[1] = test system: H4; test: Induction of light chain 3-GFP level in human H4 cells at 7.4 uM after 24 hrs by high throughput fluorescence microscopy relative to control; type: functional
In short: (§1)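 H4 cells stably expressing LC3-GFP, kept in DMEM/10% FBS at 37°C, 5% CO2, were seeded in 96-well plates and exposed to compound for 24 h. Cells were then fixed in 4% paraformaldehyde and stained with 3 μg/ml DAPI. Automated fluorescence microscopy scored the number, size and intensity of LC3-GFP spots. Values are percent of DMSO wells, in triplicate, mean ± SD. Rapamycin served as positive control.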

[2] = test system: H4; test: Decrease in FYVE-RFP+ vesicle intensity per cell in human H4 cells after 2 hrs relative to control; type: functional; set-up: concentration or dose not given beside the values
In short: (§2)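 H4 cells stably expressing FYVE-RFP (H4-FYVE), grown in DMEM with 10% FBS, penicillin/streptomycin and 2 mM L-glutamine at 37°C, 5% CO2, seeded in 96-well plates and exposed to compound. Fixed in 4% paraformaldehyde, nuclei stained with 3 μg/ml DAPI, FYVE-RFP+ vesicles quantified by high-throughput fluorescence microscopy against DMSO control. Triplicate wells, mean ± SD.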

[3] = test system: H4; test: Increase in light chain 3-GFP+ autophagosome vesicle intensity per cell in human H4 cells at 7.4 uM after 24 hrs by high throughput fluorescence microscopy relative to control; type: functional
In short: (§3)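 H4 cells stably expressing LC3-GFP, seeded in 96-well plates and exposed to compound for 24 h; fixed in 4% paraformaldehyde, nuclei stained with 3 μg/ml DAPI. Automated fluorescence microscopy scored number, size and intensity of LC3-GFP spots; values expressed relative to DMSO-treated wells, rapamycin positive control. Triplicate wells, mean ± SD; experiments repeated three times.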

[4] = test system: H4; test: Decrease in FYVE-RFP+ vesicle intensity per cell in human H4 cells after 8 hrs relative to control; type: functional; set-up: concentration or dose not given beside the values; in short: as §2
[5] = test system: H4; test: Increase in long-lived protein degradation in human H4 cells after 1 hr relative to control; type: functional; set-up: concentration or dose not given beside the values
[6] = test system: H4; test: Increase in light chain 3-GFP+ autophagosome vesicle number per cell in human H4 cells at 7.4 uM after 24 hrs by high throughput fluorescence microscopy relative to control; type: functional; in short: as §1
[7] = test system: H4; test: Decrease in FYVE-RFP+ vesicle intensity per cell in human H4 cells after 4 hrs relative to control; type: functional; set-up: concentration or dose not given beside the values; in short: as §2
[8] = test system: H4; test: Increase in long-lived protein degradation in human H4 cells after 24 hrs relative to control; type: functional; set-up: concentration or dose not given beside the values
[9] = test system: H4; test: Increase in long-lived protein degradation in human H4 cells after 4 hrs relative to control; type: functional; set-up: concentration or dose not given beside the values
[10] = test system: H4; test: Increase in light chain 3-GFP+ autophagosome vesicle area per cell in human H4 cells at 7.4 uM after 24 hrs by high throughput fluorescence microscopy relative to control; type: functional; in short: as §3
[11] = test system: H4; test: Increase in long-lived protein degradation in human H4 cells after 2 hrs relative to control; type: functional; set-up: concentration or dose not given beside the values
[12] = test system: H4; test: Effect on FYVE-RFP+ vesicle intensity per cell in human H4 cells after 4 hrs relative to control; type: functional; set-up: concentration or dose not given beside the values; in short: as §2
[13] = test system: H4; test: Increase in light chain 3-GFP+ autophagosome vesicle area per cell in human H4 cells at 5.8 uM after 24 hrs by high throughput fluorescence microscopy relative to control; type: functional
In short: (§4)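 H4 cells stably expressing LC3-GFP, seeded in 96-well plates and exposed to compound for 24 h; screening concentrations were 3–12 μM, with rapamycin 0.22 μM and bafilomycin A1 0.40 μM. Cells fixed in 4% paraformaldehyde and stained with 3 μg/ml DAPI. Number, size and intensity of LC3-GFP spots measured by high-throughput fluorescence microscopy and expressed as percent of DMSO-treated wells. Rapamycin was the positive control. Triplicate wells, mean ± SD; experiments repeated three times.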

[14] = test system: H4; test: Effect on FYVE-RFP+ vesicle intensity per cell in human H4 cells after 2 hrs relative to control; type: functional; set-up: concentration or dose not given beside the values; in short: as §2
[15] = test system: H4; test: Increase in light chain 3-GFP+ autophagosome vesicle number per cell in human H4 cells at 5.8 uM after 24 hrs by high throughput fluorescence microscopy relative to control; type: functional
In short: (§5)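 H4 cells stably expressing LC3-GFP were grown in DMEM with 10% FBS and 2 mM L-glutamine at 37°C, 5% CO2. They were exposed to each compound for 24 h, with DMSO as negative and rapamycin as positive control. Cells were then fixed in 4% paraformaldehyde and stained with 3 μg/ml DAPI. High-throughput fluorescence imaging scored LC3-GFP spot number, size and intensity, expressed relative to DMSO. Mean ± SD of triplicates; experiments repeated three times.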

[16] = test system: H4; test: Increase in light chain 3-GFP+ autophagosome vesicle intensity per cell in human H4 cells at 5.8 uM after 24 hrs by high throughput fluorescence microscopy relative to control; type: functional; in short: as §5
[17] = test system: H4; test: Effect on FYVE-RFP+ vesicle intensity per cell in human H4 cells after 8 hrs relative to control; type: functional; set-up: concentration or dose not given beside the values; in short: as §2
[18] = test system: H4; test: Induction of light chain 3-GFP level in human H4 cells at 5.8 uM after 24 hrs by high throughput fluorescence microscopy relative to control; type: functional
In short: (§6)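 H4 cells stably expressing LC3-GFP, grown in DMEM with 10% FBS, penicillin/streptomycin and 2 mM L-glutamine at 37°C, 5% CO2. Cells were seeded in 96-well plates and exposed to library compounds at 3–12 μM for 24 h, then fixed in 4% paraformaldehyde and stained with 3 μg/ml DAPI. LC3-GFP spot number, size and intensity were measured by high-throughput fluorescence microscopy and expressed relative to DMSO. Triplicates, mean ± SD.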

[19] = test system: H4; test: Increase in light chain 3-GFP+ autophagosome vesicle number per cell in human H4 cells at 5.0 uM after 24 hrs by high throughput fluorescence microscopy relative to control; type: functional; in short: as §5
[20] = test system: H4; test: Increase in light chain 3-GFP+ autophagosome vesicle intensity per cell in human H4 cells at 5.0 uM after 24 hrs by high throughput fluorescence microscopy relative to control; type: functional; in short: as §5
[21] = test system: H4; test: Increase in light chain 3-GFP+ autophagosome vesicle area per cell in human H4 cells at 5.0 uM after 24 hrs by high throughput fluorescence microscopy relative to control; type: functional; in short: as §4
[22] = test system: H4; test: Induction of light chain 3-GFP level in human H4 cells at 5.0 uM after 24 hrs by high throughput fluorescence microscopy relative to control; type: functional; in short: as §1
[23] = test system: H4; test: Increase in ratio of light chain 3 subunit 2 to light chain 3 subunit 1 in human H4 cells at 8.3 uM after 4 hrs by Western blot; type: functional, cell-based
In short: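 H4 cells were treated with each compound for 4 h, then lysed. Lysates were immunoblotted with anti-LC3 antibody, with actin as loading control. LC3II and LC3I bands were compared as an LC3II/LC3I ratio.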

[24] = test system: H4; test: Induction of light chain 3-GFP level in human H4 cells at 8.3 uM after 24 hrs by high throughput fluorescence microscopy relative to control; type: functional; in short: as §6
[25] = test system: H4; test: Increase in light chain 3-GFP+ autophagosome vesicle intensity per cell in human H4 cells at 8.3 uM after 24 hrs by high throughput fluorescence microscopy relative to control; type: functional; in short: as §5
[26] = test system: H4; test: Increase in FYVE-RFP+ vesicle intensity per cell in human H4 cells after 8 hrs relative to control; type: functional; set-up: concentration or dose not given beside the values; in short: as §2
[27] = test system: H4; test: Increase in FYVE-RFP+ vesicle intensity per cell in human H4 cells after 2 hrs relative to control; type: functional; set-up: concentration or dose not given beside the values; in short: as §2
[28] = biological target: Serine/threonine-protein kinase mTOR (Homo sapiens, UniProt P42345); test: Effect on mTOR phosphorylation in human H4 cells at 8.3 uM after 4 hrs; type: cell-based
In short: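 H4 cells exposed to compound for 4 h. Lysates analysed by Western blot with anti-phospho and anti-total mTOR antibodies, with actin as loading control. Rapamycin served as reference.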

[29] = test system: H4; test: Reduction of poly(Q) level in human H4 cells expressing EGFP-Q79-HA after 24 hrs; type: functional, cell-based
In short: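 H4 cells were transiently transfected with an EGFP-Q79-HA expression vector. The medium was replaced 6 h after transfection and compounds were added. Poly(Q) was detected with anti-HA antibody.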

[30] = test system: H4; test: Increase in FYVE-RFP+ vesicle intensity per cell in human H4 cells after 4 hrs relative to control; type: functional; set-up: concentration or dose not given beside the values; in short: as §2
[31] = test system: H4; test: Increase in light chain 3-GFP+ autophagosome vesicle number per cell in human H4 cells at 8.3 uM after 24 hrs by high throughput fluorescence microscopy relative to control; type: functional; in short: as §5
[32] = test system: H4; test: Increase in light chain 3-GFP+ autophagosome vesicle area per cell in human H4 cells at 8.3 uM after 24 hrs by high throughput fluorescence microscopy relative to control; type: functional; in short: as §4

`CC(=O)C1=C(O)[C@@H]2[C@H]3c4c[nH]c5cccc(c45)C[C@H]3C(C)(C)N2C1=O` [CYCLOPIAZONIC ACID] gave an Activity [1] of 112.62%, an Activity [2] of 41.44% and an Activity [3] of 186.44%. For the same molecule, the Activity [4] was 33.06%, the Activity [5] was 103.58% and the Activity [6] was 162.66%. For the same molecule, the Activity [7] was 30.54%, the Activity [8] was 96.32% and the Activity [9] was 96.45%. The Activity [10] was 178.53% and the Activity [11] was 97.66%.
`CCN(CC)CCCCCCCCOC(=O)c1cc(OC)c(OC)c(OC)c1` was tested, and the Activity [12] was 74.72%, the Activity [13] was 201.59% and the Activity [5] was 106.69%. The Activity [8] was 95.47%, the Activity [9] was 109.05% and the Activity [14] was 89.59%. It also gave an Activity [15] of 170.87%, an Activity [16] of 229.5% and an Activity [17] of 78.64%. For the same molecule, the Activity [18] was 145.22% and the Activity [11] was 124.85%.
Work on `OCCN(CCO)c1nc(N2CCCCC2)c2nc(N(CCO)CCO)nc(N3CCCCC3)c2n1` [DIPYRIDAMOLE] yielded an Activity [19] of 170.2%, an Activity [20] of 213.63% and an Activity [21] of 199.02%. For the same molecule, the Activity [22] was 158.96%, the Activity [2] was 32.22% and the Activity [4] was 32.54%. It also gave an Activity [5] of 82.64%, an Activity [7] of 30.25% and an Activity [8] of 79.08%. The Activity [9] was 81.07% and the Activity [11] was 79.22%.
With `CN1CCN(CCCN2c3ccccc3Sc3ccc(C(F)(F)F)cc32)CC1` [TRIFLUOPERAZINE] the Activity [23] was “Active”, the Activity [24] was 105.72% and the Activity [25] was 1010.35%. The Activity [26] was 94.28%, the Activity [27] was 136.58% and the Activity [28] was “inactive”. The Activity [29] was “Dose-dependent effect”, the Activity [5] was 76.62% and the Activity [8] was 124.78%. The Activity [30] was 111.52%, the Activity [31] was 364.24% and the Activity [9] was 109%. For the same molecule, the Activity [32] was 520.24% and the Activity [11] was 105.6%.
